MC4R antag cAMP = MC4R antagonists of cAMP signaling, primary screen, cell-based, TR-FRET, antagonist arm of biased-ligand search; inhibition, % at 6.5 µM; Melanocortin receptor 4 (Homo sapiens), P32245; MC4R-expressing cells, MTII-stimulated cAMP, LANCE TR-FRET; AID 540295, 2011; 0.48% of 360,000 active;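 active = inhibition above its plate's cutoff, the mean of tested wells on that plate plus 3 SD, cut at about 29% in these data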
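Material: U2OS-MC4R stable cell line | Reagent: Melanotan II challenge after compound preincubation | Doses: One concentration, 6.5 µM nominal | Incubation: 30-min compound preincubation, 1-h Melanotan II challenge, 1-h detection, room temperature | Signal: TR-FRET cAMP assay | Replicates: One well per compound, no replicates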
TAAR1 antagonist = human TAAR1 antagonists, primary screen, Fluo-8 calcium fluorescence, CHO RD-HGA16 cells; antagonist; 1.5% of 360,000 active; inhibition, % at 3 µM;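 active = inhibition above a per-plate cutoff, the mean inhibition of test compounds on that plate plus 3 SD, cut at about 49% in these data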
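Test system: RD-HGA16 CHO cells with stable hTAAR1 and Gα16 / Probe or stimulus: EC80 β-phenethylamine stimulus / Times: seeding 17-24 h prior, 75-min 37 °C, 30-min RT dye loading / Detection: Fluo-8 calcium-sensitive fluorescence / Read-out basis: % inhibition scaled between DMSO and EC80 PEA controls / Repeats: singlicate, one well per test compound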
B2AR ag = beta2AR agonists driving receptor internalization, primary screen, cell-based, FAP fluorogen, flow cytometry. response, % (concentration not given with the values). 0.43% of 340,000 active. Am2.2-beta2AR cells. Beta-2 adrenergic receptor (Homo sapiens), P07550. AID 504454, 2011;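 active = response above a set limit, near 3 SD of response in nonfluorescent compounds, cut at about 42% in these data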
TAAR1 ag = human TAAR1 agonists, primary screen, Fluo-8 calcium fluorescence, CHO RD-HGA16 cells; vehicle wells 0%, saturating PEA agonist 100%; Trace amine-associated receptor 1 (Homo sapiens), Q96RJ0; AID 624467, 2012; activation, % at 3 µM; 0.99% of 360,000 active;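 active = activation above the mean activation of all test compounds in the run plus 3 SD, cut at about 38% in these data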
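test system = CHO RD-HGA16 cells carrying human TAAR1 plus Gα16 | schedule = 17-24 h seeding, 75 min 37 °C dye, 30 min RT | compound dosing = 3 µM single concentration | control set = DMSO and PEA EC100 | replicates = n 1 | signal = Fluo-8 fluorescence, 5 s baseline then 140 s kinetic read | measure = percent activation vs PEA EC100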
MC4R ag barr = MC4R agonists recruiting beta-arrestin, primary screen, cell-based, luminescence, agonist arm of biased-ligand search | Melanocortin receptor 4 (Homo sapiens), P32245 | U2OS MC4R beta-arrestin complementation; percent of melanotan II response, DMSO zero | activation, % at 8.9 µM | 0.98% of 360,000 active | AID 540308, 2011;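 active = activation above a per-plate cutoff, the mean activation of sample wells on that plate plus 3 SD, cut at about 8% in these data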
HTR2A ag = mouse Htr2a agonists via beta-arrestin recruitment, primary screen, cell-based, luminescence; CHO-K1 mHTR2A beta-arrestin complementation; percent of 30 µM serotonin response; activation, % at 7.6 µM; 0.66% of 360,000 active;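 active = activation above a run cutoff, the mean activation of all tested compounds plus 3 SD, cut at about 14% in these data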
Target sequence (P35363 whole entry, looked up): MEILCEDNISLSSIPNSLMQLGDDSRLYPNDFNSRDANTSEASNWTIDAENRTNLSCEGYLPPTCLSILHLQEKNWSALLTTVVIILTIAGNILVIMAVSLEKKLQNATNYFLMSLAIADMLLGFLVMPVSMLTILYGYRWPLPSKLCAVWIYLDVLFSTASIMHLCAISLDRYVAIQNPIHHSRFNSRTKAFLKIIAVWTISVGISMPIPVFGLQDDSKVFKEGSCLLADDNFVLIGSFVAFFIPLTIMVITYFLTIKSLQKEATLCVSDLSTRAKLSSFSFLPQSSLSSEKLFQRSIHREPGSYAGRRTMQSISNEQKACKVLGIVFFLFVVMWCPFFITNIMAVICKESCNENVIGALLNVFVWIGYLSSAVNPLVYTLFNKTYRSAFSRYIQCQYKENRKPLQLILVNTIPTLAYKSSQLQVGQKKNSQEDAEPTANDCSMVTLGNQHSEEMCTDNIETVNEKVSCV
TAAR1 ag confirm = human TAAR1 agonists, retest of hits, confirmation, Fluo-8 calcium fluorescence, CHO RD-HGA16 cells | shares compounds with TAAR1 ag | scaled: DMSO 0%, maximal phenethylamine 100% | activation, % at 3 µM | 82% of 2,400 active;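 active = activation above a cutoff set at the run's mean compound activation plus 3 SD, cut at about 39% in these data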
Ga16 ag counter = nonselective calcium mobilization agonists, CHO-Ga16 cells, counter-screen for hTAAR1 agonist project, cell-based, fluorescence, CHO-Ga16 parental line | shares compounds with TAAR1 ag | Fluo-8 calcium fluorescence; normalized to maximal ATP response, DMSO zero | activation, % at 3 µM | 50% of 2,400 active | AID 651787, 2012;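 active = activation above the run cutoff, the mean activation over all tested wells plus 3 SD, cut at about 12% in these data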
TAAR1 desens = TAAR1 desensitization by agonist hits, confirmation, counter-screen for TAAR1 agonist project, cell-based, fluorescence, tachyphylaxis; shares compounds with TAAR1 ag; CHO RD-HGA16 hTAAR1, Fluo-8 calcium, beta-PEA response inhibition; inhibition, % at 3 µM; 46% of 2,400 active; AID 651951, 2012;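 active = inhibition above the run cutoff, the mean inhibition of all test compounds plus 3 SD, cut at about 49% in these data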;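 note: beta-PEA stimulus applied at its EC80; loss of beta-PEA calcium signal after compound pretreatment read as receptor desensitization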
Ga16 nonsel ant = inhibition of ATP-evoked calcium response in CHO-Ga16 cells, counter-screen for TAAR1 agonist project, cell-based, fluorescence; CHO-Ga16 ATP-induced calcium, Fluo-8 fluorescence; AID 651952, 2012; shares compounds with TAAR1 ag; 39% of 2,400 active; inhibition, % at 3 µM;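 active = inhibition above the plate's mean compound inhibition plus 3 SD, computed per plate, cut at about 22% in these data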
Large screens that a line does not name were inactive (follow-up assays come after a bar, where shown). Most compounds without a hit are left out; they make up all but 4.3% or so of the library.

Cc1nc2scc(C)n2c(=O)c1S(=O)(=O)N1CCN(c2cccc(C(F)(F)F)c2)CC1	none
CN1CCN(c2ccc(NC(=O)CSc3ccccc3)cc2F)CC1	TAAR1 ag 57.0 | TAAR1 ag confirm 71.3 | Ga16 ag counter inactive | TAAR1 desens inactive | Ga16 nonsel ant inactive
Cc1cccc2cc(C#N)c(N3CCN(C)CC3)nc12	TAAR1 ag 67.0 | TAAR1 ag confirm 76.3 | Ga16 ag counter inactive | TAAR1 desens inactive | Ga16 nonsel ant inactive
Cc1ccc(/C=N/NC(=O)c2nnn(-c3nonc3N)c2-c2cccs2)cc1	TAAR1 antagonist 77.6, TAAR1 ag 131.1 | TAAR1 ag confirm 128.7 | Ga16 ag counter 96.1 | TAAR1 desens 79.0 | Ga16 nonsel ant 42.5
COc1cc(OC)cc(-c2c(-c3cccs3)c3cc(-c4ccn[nH]4)ccc3n2C)c1	none
O=C(c1[nH]c(C(F)(F)F)nc1-c1ccccc1)N1CCc2ccccc2C1	TAAR1 ag 81 (no result: MC4R antag cAMP, B2AR ag, MC4R ag barr) | TAAR1 ag confirm 93 | Ga16 ag counter inactive | TAAR1 desens 56 | Ga16 nonsel ant inactive
COc1ccc(NS(=O)(=O)/C=C/c2ccc(OC)c(OC)c2)cc1	none
C[C@@H]1CNC(=O)c2c(C(=O)NC3CCN(C(=O)OC(C)(C)C)CC3)ncn21	none (no result: MC4R antag cAMP, B2AR ag, MC4R ag barr)
CCOc1ccc(NCCC(O)c2ccc(F)cc2)cc1 (configuration not stated)	none
CC(C)(C)c1ccc(S(=O)(=O)NC(=O)C2(C)CCN2C(=O)c2cccc3ccccc23)cc1 (configuration not stated)	TAAR1 ag 46 (no result: B2AR ag) | TAAR1 ag confirm 66 | Ga16 ag counter 14 | TAAR1 desens inactive | Ga16 nonsel ant inactive
COc1ccc(/C=N/NC(=O)c2nnn(-c3nonc3N)c2-c2cccc(OC)c2)cc1	TAAR1 antagonist 74.8, TAAR1 ag 149.3 | TAAR1 ag confirm 120.9 | Ga16 ag counter 86.5 | TAAR1 desens 72.0 | Ga16 nonsel ant 32.2
COC(=O)[C@]12C[C@H](CC(=O)N3CCN(C(=O)c4ccco4)CC3)C(=O)N(CCC3=CCCCC3)C1=C[C@H](COCc1ccccc1)O[C@@H]2C	none (no result: MC4R antag cAMP, B2AR ag, MC4R ag barr, HTR2A ag)
O=C(OCCN1CCCCC1)c1ccc(Cl)cc1	none
CC(C)c1c(C(=O)N/N=C2\CCc3ccccc32)nnn1-c1nonc1N	TAAR1 ag 62 | TAAR1 ag confirm 53 | Ga16 ag counter 16 | TAAR1 desens inactive | Ga16 nonsel ant inactive
O=C(CCNC(=O)c1ccccc1)NCCc1ccc(Cl)cc1	none
O=C(CSC(=S)N1CCCC1)NCCc1ccccc1	TAAR1 antagonist 87.5, TAAR1 ag 97.4 | TAAR1 ag confirm 87.9 | Ga16 ag counter inactive | TAAR1 desens 98.1 | Ga16 nonsel ant inactive
O=C1C=C(c2ccc(F)nc2)C[C@@H](c2ccc3c(c2)OCO3)C1	none
